Key:
Plasmodium falciparum = experiment: Antimalarial activity against asexual blood stage Plasmodium falciparum W2 incubated for 72 hrs by Hoechst 33342 staining based assay; assay type: functional, organism-based
Procedure, shortened: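 P. falciparum W2 ring stages plated at 2% parasitemia and 0.75% hematocrit. Cells allowed to settle, then dosed by pin transfer from a 12-point 1:3 dilution series made from 1000× DMSO stocks. Artemisinin was the positive control and 0.1% v/v DMSO the negative. After 72 h: fixed, Hoechst 33342 DNA stain, high-content imaging. EC50 fitted per run from duplicate wells; three independent experiments.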

Plasmodium vivax [1] = experiment: Antimalarial activity against liver stage Plasmodium vivax schizont infected in human hepatocytes preincubated for 5 to 10 days followed by compound addition and measured after 12 days post infection by immunofluorescence staining based assay; assay type: functional, organism-based; conditions: hepatocyte
Procedure, shortened: (§1)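 Primary human hepatocytes seeded at 18 000 per collagen-coated well. Two days later, infected with sporozoites from mosquitoes fed P. vivax patient blood (Cambodia) 18 days earlier; a different isolate was used per experiment. Radical-cure mode: treated days 5–7 post-infection. Day 12: fixed, anti-PvUIS4 immunofluorescence, high-content imaging. Nigericin and 0.1% DMSO controls. Duplicate wells; two independent experiments.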

Plasmodium vivax [2] = experiment: Antimalarial activity against liver stage Plasmodium vivax hypnozoite infected in human hepatocytes preincubated for 5 to 10 days followed by compound addition and measured after 12 days post infection by immunofluorescence staining based assay; assay type: functional, organism-based; conditions: hepatocyte; procedure, shortened: as §1
[3] = Selectivity index, ratio of CC50 for primary human hepatocytes to EC50 for liver stage Plasmodium vivax schizont infected in human hepatocytes; assay type: toxicity, cell-based; conditions: read-out: Ratio CC50/EC50
[4] = Selectivity index, ratio of CC50 for primary human hepatocytes to EC50 for liver stage Plasmodium vivax hypnozoite infected in human hepatocytes; assay type: toxicity, cell-based; conditions: read-out: Ratio CC50/EC50
[5] = Cytotoxicity against human HepG2 cells incubated for 72 hrs by Hoechst 33342 staining based assay; assay type: toxicity, cell-based
Procedure, shortened: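 HepG2 cells, 2000 per collagen-coated well, treated the following day by pin transfer from a 12-point 1:3 dilution series (1000× DMSO stocks). Puromycin positive control; 0.1% v/v DMSO negative. After 72 h: fixed, Hoechst 33342 nuclear stain, high-content imaging. CC50 fitted per run from duplicate wells; three independent experiments.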

[6] = Selectivity index, ratio of CC50 for human HepG2 cells to EC50 for asexual blood stage Plasmodium falciparum W2; assay type: toxicity; conditions: read-out: Ratio CC50/EC50
[7] = Cytotoxicity against human primary hepatocytes; assay type: toxicity, cell-based, Hepatocyte
Procedure, shortened: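 Host primary human hepatocytes (18 000 per collagen-coated well) in the P. vivax liver-stage radical-cure cultures. Compound given days 5–7 post-infection from a 12-point 1:3 dilution series; fixed at day 12 and imaged by high-content imaging. 0.1% DMSO negative control. CC50 fitted per run from duplicate wells; two independent experiments.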

| Structure (SMILES) | EC50 (Plasmodium falciparum) [nM] | pEC50 (Plasmodium falciparum) | EC50 (Plasmodium vivax [1]) [nM] | pEC50 (Plasmodium vivax [1]) | EC50 (Plasmodium vivax [2]) [nM] | pEC50 (Plasmodium vivax [2]) | selectivity ratio [3] | selectivity ratio [4] | CC50 at 72 h ([5]; read-out: CC50) [nM] | CC50 at 72 h ([5]; read-out: pCC50 (converted)) [nM] | selectivity ratio [6] | CC50 ([7]; read-out: CC50) [nM] | CC50 ([7]; read-out: pCC50 (converted)) [nM] |
| --- | --- | --- | --- | --- | --- | --- | --- | --- | --- | --- | --- | --- | --- |
| CC1=C[C@H]2O[C@@H]3C[C@@H](O)[C@](C)([C@@]2(CO)CC1)[C@@]31CO1 | > 4370 | < 5.36 | > 10000 | < 5 | > 3310 | < 5.48 |  |  |  |  |  |  |  |
| COc1ccc(C[C@H](N)C(=O)N[C@H]2[C@@H](O)[C@H](n3cnc4c(N(C)C)ncnc43)O[C@@H]2CO)cc1 [PUROMYCIN] |  |  |  |  |  |  | < 1 | 2.25 |  |  |  |  |  |
| CC1=CC[C@@]23COC(=O)[C@@H](O)[C@H](C)CCOC(=O)/C=C/C=C\C(=O)O[C@@H]4C[C@@H](O[C@@H]2C1)[C@@]1(CO1)[C@]43C | 0.45 | 9.35 | 4.07 | 8.39 | 30.9 | 7.51 | 77.7 | 10.1 | 3.55 | 3.55 | 7.95 | 316 | 316 |
| CC(=O)OC[C@]12CCC(C)=C[C@H]1O[C@@H]1[C@H](O)[C@@H](OC(C)=O)[C@@]2(C)[C@]12CO2 (single isomer, unassigned) |  | 8.21 |  | 7.87 |  | 7.44 | 28.7 | 10.7 |  |  | 4.43 |  |  |
| CO[C@@H]1C[C@@H](C[C@H]2CC[C@H](C)[C@H]([C@@H](C)C(=O)O)O2)O[C@]2(O[C@](C)([C@H]3CC[C@@](C)([C@@H]4O[C@@H]([C@H]5O[C@@](O)(CO)[C@H](C)C[C@@H]5C)C[C@@H]4C)O3)C[C@H]2C)[C@@H]1C [NIGERICIN] |  |  |  |  |  |  | > 38.9 | > 16.3 |  |  |  |  | 200 |

From ChEMBL document CHEMBL5357032, “In Vitro Antimalarial Activity of Trichothecenes against Liver and Blood Stages of Plasmodium Species” (J Nat Prod, 2024)
